# Assay results from ChEMBL document CHEMBL2311390, “Synthesis and preliminary evaluation of pharmacological properties of some piperazine derivatives of xanthone” (Bioorg Med Chem, 2013).
# How the values were obtained:
# [1] = system: Rattus norvegicus; experiment: Hypotensive activity in normotensive Wistar rat assessed as reduction of systolic blood pressure at 0.625 mg/kg, iv after 60 mins; assay type: functional, Artery
# Procedure, shortened: (§1)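 Male normotensive Wistar rats (170–350 g) anaesthetised with thiopental 75 mg/kg ip; right carotid artery cannulated with heparinised saline-filled polyethylene tubing for pressure recording. After a 5 min stabilisation, compound given into the caudal vein at 1 mL/kg. Systolic pressure is recorded at 0, 5, 10, 20, 30 and 60 min, and the data are reported as mean ± SEM of five to six animals, with one-way ANOVA.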
# [2] = system: Rattus norvegicus; experiment: Hypotensive activity in normotensive Wistar rat assessed as reduction of diastolic blood pressure at 0.31 mg/kg, iv after 20 mins; assay type: functional, Artery
# Procedure, shortened: (§2)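 Male normotensive Wistar rats were anaesthetised with thiopental 75 mg/kg ip. The right carotid artery was cannulated with heparinised saline for pressure recording. After 5 min of stabilisation, compound was injected into the tail vein at 1 mL/kg. Systolic and diastolic pressure were followed up to 60 min. Data are means ± SEM of 5–6 rats, analysed by one-way ANOVA.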
# [3] = system: Rattus norvegicus; experiment: Hypotensive activity in normotensive Wistar rat assessed as reduction of systolic blood pressure at 0.625 mg/kg, iv after 10 mins; assay type: functional, Artery; procedure, shortened: as §1
# [4] = system: Rattus norvegicus; experiment: Hypotensive activity in normotensive Wistar rat assessed as reduction of diastolic blood pressure at 0.625 mg/kg, iv after 20 mins; assay type: functional, Artery; procedure, shortened: as §2
# [5] = system: Rattus norvegicus; experiment: Hypotensive activity in normotensive Wistar rat assessed as reduction of diastolic blood pressure at 1.25 mg/kg, iv after 60 mins; assay type: functional, Artery; procedure, shortened: as §2
# [6] = system: Rattus norvegicus; experiment: Hypotensive activity in normotensive Wistar rat assessed as reduction of systolic blood pressure at 1.25 mg/kg, iv after 10 mins; assay type: functional, Artery; procedure, shortened: as §1
# [7] = system: Rattus norvegicus; experiment: Hypotensive activity in normotensive Wistar rat assessed as reduction of diastolic blood pressure at 1.25 mg/kg, iv after 5 mins; assay type: functional, Artery; procedure, shortened: as §2
# [8] = system: Rattus norvegicus; experiment: Cardiotoxicity in Wistar rat assessed as QRS interval at 10 mg/kg, iv after 5 mins by ECG analysis; assay type: toxicity, organism-based; design: dose 10 mg/kg, route intravenous; conditions: in vivo
# Procedure, shortened: (§3)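 Male normotensive Wistar rats, 170–350 g, six per group. Compound given iv at a constant volume of 1 mL/kg. ECG was recorded just before dosing and at 1, 5 and 15 min after. PQ, QRS and QT intervals and heart rate were read from the trace. Groups were compared by one-way ANOVA.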
# [9] = system: Rattus norvegicus; experiment: Cardiotoxicity in Wistar rat assessed as hear beats per min at 10 mg/kg, iv after 15 mins by ECG analysis; assay type: toxicity, organism-based; design: dose 10 mg/kg, route intravenous; conditions: in vivo, 0.25 h; procedure, shortened: as §3
# [10] = system: Rattus norvegicus; experiment: Cardiotoxicity in Wistar rat assessed as QT interval at 10 mg/kg, iv after 10 mins by ECG analysis; assay type: toxicity, organism-based; design: dose 10 mg/kg, route intravenous; conditions: in vivo
# [11] = system: Rattus norvegicus; experiment: Cardiotoxicity in Wistar rat assessed as PQ interval at 10 mg/kg, iv after 15 mins by ECG analysis; assay type: toxicity, organism-based; design: dose 10 mg/kg, route intravenous; conditions: in vivo, 0.25 h; procedure, shortened: as §3
# [12] = system: Rattus norvegicus; experiment: Cardiotoxicity in Wistar rat assessed as QT interval at 5 mg/kg, iv after 5 mins by ECG analysis; assay type: toxicity, organism-based; design: dose 5 mg/kg, route intravenous; conditions: in vivo; procedure, shortened: as §3
# [13] = system: Rattus norvegicus; experiment: Cardiotoxicity in Wistar rat assessed as QRS interval at 5 mg/kg, iv after 5 mins by ECG analysis; assay type: toxicity, organism-based; design: dose 5 mg/kg, route intravenous; conditions: in vivo; procedure, shortened: as §3
# [14] = system: Rattus norvegicus; experiment: Cardiotoxicity in Wistar rat assessed as hear beats per min at 5 mg/kg, iv after 5 mins by ECG analysis; assay type: toxicity, organism-based; design: dose 5 mg/kg, route intravenous; conditions: in vivo; procedure, shortened: as §3
# [15] = system: Rattus norvegicus; experiment: Cardiotoxicity in Wistar rat assessed as QT interval at 5 mg/kg, iv after 15 mins by ECG analysis; assay type: toxicity, organism-based; design: dose 5 mg/kg, route intravenous; conditions: in vivo, 0.25 h; procedure, shortened: as §3
# [16] = system: Rattus norvegicus; experiment: Cardiotoxicity in Wistar rat assessed as QT interval at 5 mg/kg, iv after 10 mins by ECG analysis; assay type: toxicity, organism-based; design: dose 5 mg/kg, route intravenous; conditions: in vivo
# [17] = system: Rattus norvegicus; experiment: Cardiotoxicity in Wistar rat assessed as PQ interval at 5 mg/kg, iv after 5 mins by ECG analysis; assay type: toxicity, organism-based; design: dose 5 mg/kg, route intravenous; conditions: in vivo; procedure, shortened: as §3
smiles,measurement,setting,value
COc1ccccc1N1CCN(CCCOc2cccc3c(=O)c4ccccc4oc23)CC1.Cl,Activity,[1],129.5 mmHg
same,Activity,[2],105.7 mmHg
same,Activity,[3],125.5 mmHg
same,Activity,[4],110.5 mmHg
COc1ccccc1N1CCN(CC(COc2cccc3c(=O)c4ccccc4oc23)OC(C)=O)CC1.Cl (racemic),Activity,[5],89.6 mmHg
same,Activity,[1],123.2 mmHg
same,Activity,[6],118.4 mmHg
same,Activity,[7],92.8 mmHg
same,Activity,[3],123.8 mmHg
same,Activity,[4],95.4 mmHg
COc1ccccc1N1CCN(CC(O)COc2cccc3c(=O)c4ccccc4oc23)CC1.Cl (racemic),Activity,[2],102 mmHg
Cl.Cl.Cl.O=c1c2ccc(Cl)cc2oc2c(OCC(O)CN3CCN(CCOc4ccccc4)CC3)cccc12 (racemic),Activity,[5],103.6 mmHg
same,Activity,[8],18.8 ms
same,Activity,[6],115.2 mmHg
same,Activity,[9],283.41 bpm
same,Activity,[7],102.6 mmHg
same,Activity,[10],50.48 ms
same,Activity,[11],32.81 ms
Cl.Cl.Cl.O=c1c2ccc(Cl)cc2oc2c(OCC(O)CN3CCN(C/C=C/c4ccccc4)CC3)cccc12 (racemic),Activity,[12],73.6 ms
same,Activity,[13],20.2 ms
same,Activity,[14],317.3 bpm
same,Activity,[15],74.6 ms
same,Activity,[16],74.7 ms
same,Activity,[17],45.7 ms
Cl.Cl.Cl.O=c1c2ccc(Cl)cc2oc2c(OCC(O)CN3CCN(Cc4ccccc4)CC3)cccc12 (racemic),Activity,[8],19.2 ms
same,Activity,[9],268.8 bpm
same,Activity,[10],72.8 ms
same,Activity,[11],40.9 ms
Cl.Cl.O=c1c2ccccc2oc2c(OCC(O)CN3CCN(C/C=C/c4ccccc4)CC3)cccc12 (racemic),Activity,[12],76.4 ms
same,Activity,[13],23.4 ms
same,Activity,[14],328 bpm
same,Activity,[15],77.6 ms
same,Activity,[16],77 ms
same,Activity,[17],41.5 ms
